Calls of active or inactive are those of the source. The rule behind the calls is not given here.
Assays:
MDA-MB-231 [1] = experiment: Cell cycle arrest in human MDA-MB-231 cells assessed as accumulation at S phase at 2 uM after 24 to 48 hrs by propidium iodide staining based flow cytometry (reference value: 4.6%); format: functional
Method in brief: (§1)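 Cells were seeded at 1×10^6 per well and treated 24 h later with 0.5, 1 or 2 µM compound; DMSO-treated cells served as control. Methods give harvest at 48 h (floating plus trypsinised cells); the figure legend says 24 h. Cells were fixed in 70% ethanol for 30 min at 4 °C and stained with PI, Triton X-100 and RNase A for 15 min in the dark. 10000 events were counted by flow cytometry.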

A549 [2] = experiment: Induction of apoptosis in human A549 cells after 24 hrs by Annexin V-FITC/PI dual staining based flow cytometry; format: functional, cell-based
A549 (human) = experiment: Induction of apoptosis in human A549 cells assessed as late apoptotic cells at 2 uM after 24 hrs by Annexin V-FITC/PI dual staining based flow cytometry (reference value: 6.2%)
MDA-MB-231 [3] = experiment: Induction of apoptosis in human MDA-MB-231 cells assessed as necrotic cells at 1 uM after 24 hrs by Annexin V-FITC/PI dual staining based flow cytometry (reference value: 1.9%); format: functional
A549 [4] = experiment: Antimigratory activity in human A549 cells at 0.5 to 2 uM measured after 24 to 48 hrs by wound healing assay; format: functional, cell-based
Method in brief: (§2)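 Wound-healing assay. Cells were seeded at 5×10^5 per well and grown 24 h to a confluent monolayer, then scratched once across the middle with a sterile pipette tip and washed twice with PBS. Compound was added at 0.5, 1 and 2 µM. Wound closure was photographed by phase-contrast microscopy at 0, 24 and 48 h in three or more random fields.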

A549 [5] = experiment: Induction of apoptosis in human A549 cells assessed as condensation of nuclei at 0.5 to 2 uM after 48 hrs by Hoechst […] staining based fluorescence microscopy; format: functional, cell-based
Method in brief: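 Cells at 25×10^4 per well were allowed to adhere 24 h, then treated with 0.5, 1 and 2 µM compound for 48 h at 37 °C. After a PBS wash they were stained with Hoechst […] (5 µg/mL) for 30 min at room temperature and washed twice. Nuclear morphology was viewed by fluorescence microscopy (ex 350/em 460 nm).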

MDA-MB-231 [6] = experiment: Induction of reactive oxygen species generation in human MDA-MB-231 cells at 0.5 to 2 uM after 48 hrs by carboxy-DCFDA staining based spectrofluorometry relative to control; format: functional
MDA-MB-231 [7] = experiment: Induction of apoptosis in human MDA-MB-231 cells after 24 hrs by Annexin V-FITC/PI dual staining based flow cytometry; format: functional, cell-based
A549 [8] = experiment: Induction of apoptosis in human A549 cells assessed as late apoptotic cells at 0.5 uM after 24 hrs by Annexin V-FITC/PI dual staining based flow cytometry (reference value: 4.5%); format: functional
A549 [9] = experiment: Cytotoxicity against human A549 cells assessed as inhibition of colony formation after 24 hrs by methylene blue staining-based assay; format: functional, cell-based
Method in brief: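 Clonogenic assay. Cells were plated at 500 per well and allowed to adhere 24 h. Compound was added at 0.1, 1 and 10 µM for 24 h, then medium was replaced and cells grown a further 14 days. Colonies were fixed with 4% paraformaldehyde, stained with 0.5% methylene blue in PBS for 30 min, rinsed and photographed.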

A549 [10] = experiment: Cell cycle arrest in human A549 cells assessed as accumulation at S phase at 0.5 uM after 24 to 48 hrs by propidium iodide staining based flow cytometry (reference value: 18.3%); format: functional; method in brief: as §1
MDA-MB-231 [11] = experiment: Cell cycle arrest in human MDA-MB-231 cells assessed as accumulation at G0/G1 phase at 0.5 uM after 24 to 48 hrs by propidium iodide staining based flow cytometry (reference value: 74.4%); format: functional; method in brief: as §1
MDA-MB-231 [12] = experiment: Cell cycle arrest in human MDA-MB-231 cells assessed as accumulation at S phase at 0.5 uM after 24 to 48 hrs by propidium iodide staining based flow cytometry (reference value: 4.6%); format: functional; method in brief: as §1
A549 [13] = experiment: Induction of apoptosis in human A549 cells assessed as necrotic cells at 2 uM after 24 hrs by Annexin V-FITC/PI dual staining based flow cytometry (reference value: 5.2%); format: functional
A549 [14] = experiment: Cell cycle arrest in human A549 cells assessed as accumulation at G0/G1 phase at 2 uM after 24 to 48 hrs by propidium iodide staining based flow cytometry (reference value: 49.1%); format: functional; method in brief: as §1
A549 [15] = experiment: Cell cycle arrest in human A549 cells assessed as accumulation at G2/M phase after 24 to 48 hrs by propidium iodide staining based flow cytometry; format: functional; method in brief: as §1
MDA-MB-231 [16] = experiment: Cell cycle arrest in human MDA-MB-231 cells assessed as accumulation at G2/M phase at 0.5 uM after 24 to 48 hrs by propidium iodide staining based flow cytometry (reference value: 20.2%); format: functional; method in brief: as §1
MDA-MB-231 [17] = experiment: Antimigratory activity in human MDA-MB-231 cells at 0.5 to 2 uM measured after 24 to 48 hrs by wound healing assay; format: functional, cell-based; method in brief: as §2
MDA-MB-231 [18] = experiment: Induction of apoptosis in human MDA-MB-231 cells assessed as viable cells at 0.5 uM after 24 hrs by Annexin V-FITC/PI dual staining based flow cytometry (reference value: 91%); format: functional; settings: MDA-MB-231, 24 h, read-out: Activity
A549 [19] = experiment: Cell cycle arrest in human A549 cells assessed as accumulation at S phase at 1 uM after 24 to 48 hrs by propidium iodide staining based flow cytometry (reference value: 18.3%); format: functional; method in brief: as §1
A549 [20] = experiment: Induction of apoptosis in human A549 cells assessed as viable cells at 0.5 uM after 24 hrs by Annexin V-FITC/PI dual staining based flow cytometry (reference value: 85%); format: functional; settings: A549, 24 h, read-out: Activity
A549 [21] = experiment: Cell cycle arrest in human A549 cells assessed as accumulation at G2/M phase at 2 uM after 24 to 48 hrs by propidium iodide staining based flow cytometry (reference value: 22.3 to 31%); format: functional; method in brief: as §1
[22] = Cytotoxicity against human U87MG cells assessed as growth inhibition after 72 hrs by MTT assay; format: functional, cell-based, U-87MG ATCC; settings: U-87 MG
Method in brief: (§3)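 Cells in RPMI 1640 (PC-3, A549, MDA-MB-231) or DMEM (U87MG, MCF-7) with 10% FBS, passages 4-10, were seeded at 3000-5000 per well and left 24 h. Compounds in DMSO/medium were added for 72 h; DMSO served as control. MTT (5 mg/mL) was added for 4 h and formazan dissolved in DMSO. Absorbance was read at 570 nm minus 630 nm. % inhibition was taken versus DMSO, with IC50 by probit; mean ± SD of three experiments in triplicate.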

A549 [23] = experiment: Induction of apoptosis in human A549 cells assessed as early apoptotic cells at 1 uM after 24 hrs by Annexin V-FITC/PI dual staining based flow cytometry (reference value: 5.3%); format: functional
[24] = Cytotoxicity against human PC3 cells assessed as growth inhibition after 72 hrs by MTT assay; format: functional, cell-based; settings: PC-3, 72 h; method in brief: as §3
MDA-MB-231 (human) = experiment: Induction of apoptosis in human MDA-MB-231 cells assessed as late apoptotic cells at 2 uM after 24 hrs by Annexin V-FITC/PI dual staining based flow cytometry (reference value: 4.5%)

O=C1c2ccccc2Nc2ccccc2N1Cc1cn(Cc2ccccc2)nn1
Activity (MDA-MB-231 [1]): 5.5%
Activity (A549 [2]): Dose-dependent effect
Activity (A549 (human)): 15.6%
Activity (MDA-MB-231 [3]): 1.4%
inhibition (A549 [4]): Dose-dependent effect
Activity (A549 [5]): Active
fold change (FC) (MDA-MB-231 [6]): 2.09
Activity (MDA-MB-231 [7]): Dose-dependent effect
Activity (A549 [8]): 12.7%
inhibition (A549 [9]): Dose-dependent effect
Activity (A549 [10]): 19.5%
Activity (MDA-MB-231 [11]): 73.6%
Activity (MDA-MB-231 [12]): 1.2%
Activity (A549 [13]): 3.8%
Activity (A549 [14]): 34.7%
Activity (A549 [15]): Dose-dependent effect
Activity (MDA-MB-231 [16]): 22.3%
inhibition (MDA-MB-231 [17]): Dose-dependent effect
viability at 0.5 µM (MDA-MB-231 [18]): 70%
Activity (A549 [19]): 15.3%
viability at 0.5 µM (A549 [20]): 75%
Activity (A549 [21]): 51.3%
IC50 [22]: 6.97 µM
Activity (A549 [23]): 14.5%
IC50 [24]: 4.21 µM
Activity (MDA-MB-231 (human)): 17%
